Here are results for one compound from ChEMBL document CHEMBL2439985, “Multifunctional cyclic D,L-α-peptide architectures stimulate non-insulin dependent glucose uptake in skeletal muscle cells and protect them against oxidative stress” (J Med Chem, 2013).

Data set [1] in a line: Cellular uptake in intracellular vesicle of rat L6 cells at 10 uM after 4 hrs by WGA/Hoechst staining-based confocal fluorescent microscopic analysis. It is filed as ADME, cell-based. Conditions: l6, 4 h; call rule not given here. An outline of the steps: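 Live L6 myotubes on glass-bottom dishes were given NBD-labelled peptide (10 μM) for 4 h in medium with 1% FBS, then washed. Nuclei were stained with Hoechst and membranes with Alexa Fluor-WGA. Imaging was by confocal microscopy at 37 °C.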

A short description of data set [2]: Induction of self-assembly of the compound in DMSO at 1 uM by fluorescence spectroscopic analysis. It is filed as physicochemical. A digest of the protocol:
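Self-assembly of NBD-labelled peptide (1 μM) in 1:1 DMSO/MES (25 mM, pH 6.6) was followed as fluorescence decrease over time.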

Data set [3] can be described thus: Antioxidant activity assessed as inhibition of H2O2-induced ROS production by DCFH assay. It is filed as functional. An outline of the steps:
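DCFH oxidation assay: H2O2 (0.5 mM) was incubated with DCFH with or without the test agent, and the DCF formed was read fluorometrically. Free His and Trolox served as controls.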

As for `O=C1N[C@H](CCCCNc2ccc([N+](=O)[O-])c3nonc23)C(=O)N[C@@H](Cc2c[nH]cn2)C(=O)N[C@H](Cc2c[nH]c3ccccc23)C(=O)N[C@@H](Cc2c[nH]c3ccccc23)C(=O)N[C@H](Cc2c[nH]cn2)C(=O)N[C@@H](Cc2c[nH]cn2)C(=O)N[C@H](Cc2c[nH]cn2)C(=O)N[C@H]1Cc1c[nH]cn1`, in data set [1], the Drug uptake result is given as “Active”. Moreover, the result in data set [2] was Active. In data set [3], the EC50 (commonly the concentration at which the effect is half-maximal) was 300 nM.
